ERAP1 inh – blocks human ERAP1 aminopeptidase activity; 340,000 tested, 0.15% active; AID 652197; Q9NZ08; recombinant ERAP1, Leu-AMC fluorescence, 60 min; inhibition, % at 10.7 µM;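 active = mean replicate inhibition of at least 30%, or all replicates individually reaching that 30% level; inactive = mean below 30% and not every replicate reaching it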
Target sequence (Q9NZ08 whole entry, looked up): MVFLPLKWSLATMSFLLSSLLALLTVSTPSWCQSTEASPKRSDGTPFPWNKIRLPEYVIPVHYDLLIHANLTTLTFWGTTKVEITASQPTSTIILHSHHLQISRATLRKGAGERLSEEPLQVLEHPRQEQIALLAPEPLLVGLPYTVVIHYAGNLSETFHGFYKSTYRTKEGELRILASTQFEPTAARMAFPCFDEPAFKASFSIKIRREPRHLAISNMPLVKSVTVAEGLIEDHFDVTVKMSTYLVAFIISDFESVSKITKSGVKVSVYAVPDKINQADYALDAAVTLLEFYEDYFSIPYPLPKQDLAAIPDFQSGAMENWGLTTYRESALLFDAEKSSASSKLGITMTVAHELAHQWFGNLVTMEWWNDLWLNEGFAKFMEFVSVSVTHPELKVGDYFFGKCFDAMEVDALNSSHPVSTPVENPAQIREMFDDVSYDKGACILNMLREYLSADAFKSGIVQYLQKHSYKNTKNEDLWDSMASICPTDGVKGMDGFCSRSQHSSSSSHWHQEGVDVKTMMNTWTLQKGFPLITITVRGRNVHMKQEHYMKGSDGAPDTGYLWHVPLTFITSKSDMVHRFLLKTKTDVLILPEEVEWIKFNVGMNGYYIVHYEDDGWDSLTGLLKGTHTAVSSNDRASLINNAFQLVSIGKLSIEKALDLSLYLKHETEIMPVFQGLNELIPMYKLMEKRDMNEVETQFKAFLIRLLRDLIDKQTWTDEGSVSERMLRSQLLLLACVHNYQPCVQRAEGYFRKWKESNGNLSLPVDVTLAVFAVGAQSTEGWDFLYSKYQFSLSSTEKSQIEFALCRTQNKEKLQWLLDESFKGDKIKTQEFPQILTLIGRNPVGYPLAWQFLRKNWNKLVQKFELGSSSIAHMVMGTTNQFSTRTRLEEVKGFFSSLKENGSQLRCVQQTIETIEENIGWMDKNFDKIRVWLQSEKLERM
Cneo AK release – causes C. neoformans cell lysis | adenylate kinase release luminescence, 4 h; normalised: neutral wells 0, clomiphene wells 100 | 360,000 tested, 0.2% active | AID 651654 | lysis activity, % at 15 µM;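 active = mean lysis activity across replicates of at least 80%, whatever share of replicates individually reach that level; inactive = mean lysis activity below 80%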
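Assay system: Cryptococcus neoformans yeast cells / Dosing: single-point compound dose / Timing: 4 h at 37 °C static, read 1 h later / Measured by: luminescence of released adenylate kinase using an AK detection reagent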
Env fusion inh – blocks HIV Env-driven cell-cell fusion. 360,000 tested, 1.1% active. inhibition, % at 12.3 µM. HeLa-JRFL Env/CEM21 cell fusion, luciferase. AID 651610;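 active = mean replicate inhibition score of at least 50 and every replicate individually at or above 50; inconclusive = only one of the two criteria met; inactive = mean below 50 and not all replicates reaching 50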
FGF22 binding – shifts melting point of recombinant human FGF22; Q9HCT0; recombinant FGF22 thermal shift, SYPRO orange fluorescence; percent of sucrose octasulfate shift, DMSO zero; activity (Tm shift, normalised), % at 9.99 µM; 340,000 tested, 1.5% active; AID 651658;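 active = mean Tm shift, scaled 0 neutral to 100 positive control, at about 1.3% or above, every replicate too, limit read from the data; inconclusive = no clear call, values can overlap the other calls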
PGC1a acetyl inh – lowers PGC1a acetylation signal in U2OS cells; AlphaScreen anti-acetyl-lysine; with virally co-expressed GCN5 acetyltransferase; inhibition, % at 15.6 µM; 350,000 tested, 0.17% active; AID 651687;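 active = every replicate shows inhibition of at least 40%; inconclusive = mean inhibition at least 40% but some replicate below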
rRNA inh HTS – inhibits bacterial ribosomal RNA function over humanized ribosomes; AID 720706; GFP signal change (wild-type ribosome), % (no concentration beside the values); E. coli WT GFP vs humanized-ribosome RFP mutants, fluorescence, 24 h; active compounds read low; DMSO median 0, no signal -100; 350,000 tested, 1.6% active;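 active = significant combined selectivity score with lowered wild-type GFP, culture density cut under 30%, mutant RFP and density less affected; inactive = any of these conditions unmet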
AID977621 – wild-type E. coli growth inhibition versus H69 humanized strain – H69 mutant RFP, wild-type GFP, cherry-pick, dose response | shares compounds with rRNA inh HTS | fluorescence, 24 h | activity change, negative = inhibition at 50 µM | 1,900 tested, under 10 active;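 active = Wild-type ribosome reporter drop at least double the humanized mutant ribosome reporter drop, growth loss under a set limit; inconclusive = no clear call, values can overlap the other calls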;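 note: wild-type GFP and H69 mutant RFP strains grown together 50/50 in each well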
AID977628 – E. coli growth inhibition, wild-type GFP versus h24 humanized RFP strain, dose response, h24 mutant RFP vs wild-type GFP, cherry-pick; 1,900 tested, under 10 active; AID 977628; E. coli WT GFP strain growth, fluorescence, 24 h; activity change, negative = inhibition at 50 µM; shares compounds with rRNA inh HTS;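 active = compound lowering the normal-ribosome reporter at least twice as much as the humanized-ribosome reporter, growth loss under a set limit; inconclusive = no clear call, values can overlap the other calls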;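 note: wild-type GFP and h24 humanized RFP strains co-cultured 1 to 1 per well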
Hits are given with their value; n = inactive; u = inconclusive; x = not tested or not shown. This is a sample that favours compounds with a hit; in the whole collection about 3.5% have one here.

SMILES | ERAP1 inh | Cneo AK release | Env fusion inh | FGF22 binding | PGC1a acetyl inh | rRNA inh HTS | AID977621 | AID977628
COc1ccc(C(=O)Cn2c(C)nc([N+](=O)[O-])c2Br)cc1 | x | x | n | n | x | -35 | x | n
CC1(Cc2cc(Cl)ccc2C(F)(F)F)C(=O)Nc2cc(F)ccc21 (stereo unspecified) | x | n | x | x | x | x | x | x
O=C(NCCCN1CCCC1=O)C1CCN(S(=O)(=O)N2CCOCC2)CC1 | x | n | x | x | n | x | x | x
COC(=O)c1cc2ccccc2n1S(=O)(=O)c1ccccc1 | n | n | n | n | n | -32 | n | n
Cc1c(Cl)c(C(F)F)nn1CC(=O)NC1C(=O)N2C(C(=O)O)=C(CSc3nnnn3C)CSC12 (stereo unspecified) | n | x | n | n | x | n | x | x
C=C(C)Cn1c(SCC(=O)O)nc2c1c(=O)[nH]c(=O)n2C | n | n | n | n | n | -12.4 | u | u
C[C@@H]1CN([C@@H](C)CO)C(=O)c2cc(NC(=O)Nc3cccc4ccccc34)ccc2O[C@@H](C)CCCCO[C@H]1CN(C)C | n | n | n | n | n | n | n | n
COC(=O)[C@@H](Cc1c[nH]c2ccccc12)NCc1cccc(B(O)O)c1 | x | n | n | n | n | -20 | u | x
COc1cccc(NC(=O)c2ccc(-c3ccc([N+](=O)[O-])cc3)o2)c1 | n | x | n | n | x | -28 | n | x
O=C(Cn1cc(COc2c(F)c(F)cc(F)c2F)nn1)c1ccc(O)cc1 | x | n | n | n | x | -18 | u | x
CCc1nc2c(OCc3cccc(Cl)c3)cccn2c1N(C)C(C)=O | n | n | n | n | n | n | x | x
Cn1nc(-c2ccc(C(=O)Nc3cccc(Cl)c3)cc2)c2ccccc2c1=O | x | n | n | x | x | x | x | x
Cc1cccc2[nH]c(CCNC(=O)C3CCC(=O)N(CCc4cccc(F)c4)C3)nc12 (stereo unspecified) | n | n | n | n | n | n | x | x
O=C(NCCc1ccc(O)cc1)c1[nH]c(C(F)(F)F)nc1-c1ccccc1 | x | n | n | n | n | -23 | n | u
CC(=O)OC(COc1cccc(C)c1)Cn1cnc2ccccc21 (stereo unspecified) | n | x | n | n | n | -36.8 | n | u
COC(=O)CCCSc1nccn1-c1ccccc1 | n | x | n | n | n | n | x | x
C[C@@H]1CCCCO[C@@H](CN(C)C(=O)CCCN(C)C)[C@@H](C)CN([C@H](C)CO)C(=O)c2cc(NC(=O)Nc3cccc4ccccc34)ccc2O1 | n | n | n | x | n | n | n | u
CCNC(=O)C1(C)CCCN(Cc2cccc3ccccc23)C1 (stereo unspecified) | n | n | n | n | n | -23 | x | u
Cc1cccc(-c2cc3nc4c(c(N5CCOCC5)n3n2)CCCC4)c1 | n | n | x | n | n | -33 | n | u
COc1ccc(CNC(=O)Cn2ccc(N)nc2=O)cc1 | n | n | n | n | x | n | x | x
COc1cc2c(c(OC)c1OC)C(c1ccc3c(c1)OCO3)CC(=O)O2 (stereo unspecified) | x | n | n | n | n | -20 | n | n
CN(C(=O)c1ccc(F)cc1)c1ccc(OCC(=O)Nc2ccccc2C(=O)O)cc1 | n | n | n | n | n | -14 | n | u
COc1ccc(S(=O)(=O)NNC(=O)c2sccc2-n2cccc2)cc1 | n | n | n | n | n | n | x | x
CCN(CC)c1c(C)nc2ccc(C(=O)N3CCN(C(=O)c4ccco4)CC3)cn12 | n | n | n | n | n | n | x | x
O=C(CCC(=O)c1cccs1)OCC(=O)c1ccc(F)cc1 | n | n | n | n | n | n | x | x
SMILES | ERAP1 inh | Cneo AK release | Env fusion inh | FGF22 binding | PGC1a acetyl inh | rRNA inh HTS | AID977621 | AID977628
CC(NC(=O)CN1C(=O)NC(C)(C2CC2)C1=O)c1ccc(F)cc1 (stereo unspecified) | n | n | n | n | x | n | x | x
O=C(COc1nsnc1N1CCOCC1)Nc1cccc(Cl)c1 | n | n | n | n | n | n | x | x
COc1cccc(CNC(=O)CCC2CCCN(C(=O)c3cc4ccccc4o3)C2)c1 (stereo unspecified) | n | n | n | n | x | -32.3 | n | x
CC(=O)Nc1cccc(OCc2ccc([N+](=O)[O-])cc2)c1 | n | x | n | n | x | -23 | n | n
C/C(=N\NC(=O)CCc1ccc(S(=O)(=O)N2CCOCC2)cc1)c1ccc(OC(F)F)cc1 | n | n | n | n | n | n | x | x
NC(=O)C1CCN(c2cc(Cl)ccc2[N+](=O)[O-])CC1 | n | x | n | n | n | -22 | n | x
O=S(=O)(NCc1cc(-c2ccccc2)no1)c1ccccc1Cl | n | x | n | n | n | -21 | n | n
NC(=O)c1cc([N+](=O)[O-])ccc1Nc1ccccc1 | n | n | n | n | x | n | x | x
CC(=O)c1c(N2CCOCC2)nc2ccc(Cl)cc2c1-c1ccccc1 | n | x | n | n | x | -19.1 | n | x
COc1ccc(NC(=O)Nc2cccc3c2O[C@H](CN(C)S(=O)(=O)c2ccc(Cl)cc2)[C@@H](C)CN([C@@H](C)CO)C3=O)cc1 | n | n | n | n | n | n | n | n
O=C(Nc1cccc(F)c1)N1[C@@H]2CNC[C@H]1C2c1ccc(-c2ccncc2)cc1 (stereo partly specified) | n | x | x | x | n | -25.1 | n | n
O=C(COC(=O)c1ccccn1)Nc1cccnc1Cl | n | n | n | n | x | n | x | x
O=C(C1CCC(=O)N(C2CCCCCC2)C1)N1CCN(c2ccccc2Cl)CC1 (stereo unspecified) | n | n | n | n | x | n | x | x
Cc1ccc(NC(=O)c2ccncc2)cc1S(=O)(=O)N(C)C | n | n | x | n | x | n | x | x
Nc1ccccc1Nc1ccc([N+](=O)[O-])cc1[N+](=O)[O-] | n | x | n | n | x | -24.4 | n | n
COc1ccccc1N(C)S(=O)(=O)c1ccc(C(=O)NC(C)c2ccccc2)cc1 (stereo unspecified) | x | n | n | n | n | -18 | x | u
O=C(C[C@H]1CC[C@H]2[C@@H](COC[C@H](O)CN2Cc2cccc(C(F)(F)F)c2)O1)NCc1ccncc1 | n | n | x | n | n | n | x | x
Cc1c2cnn(CC(=O)N3CCOCC3)c(=O)c2c(C)n1Cc1ccccc1F | n | n | n | n | n | n | x | x
CCCc1nc2ccc(Br)cn2c1Cc1cccc(Cl)c1 | n | n | n | n | n | -22 | n | n
Cc1c(Br)c(=O)oc2c(C)c(O)ccc12 | x | x | n | x | x | x | x | x
C[C@@H]1CN([C@@H](C)CO)C(=O)c2c(c3ccccc3n2C)-c2ccccc2CO[C@@H]1CN(C)S(C)(=O)=O | n | n | x | n | n | n | x | x
